Data published in ChEMBL document CHEMBL1128687, “5-Methyl-6-phenyl-1,3,5,6-tetrahydro-3,6-methano-1,5-benzodiazocine-2,4-dione (BA 41899): representative of a novel class of purely calcium-sensitizing agents” (J Med Chem, 1995).
Each block holds one compound with its values, some of them ahead of it. The source made the active and inactive calls. The calls are words filed in the database; no cut-off is given here.

Assays:
[1] = organism: Sus scrofa; test: Increase in isometric force of porcine myocardial skinned fibers at 30 uM; type: functional
[2] = organism: Sus scrofa; test: Effect on porcine myocardial skinned fibers at 1-100 uM (ineffective); type: functional
[3] = organism: Cavia porcellus; test: Positive inotropic effect, increased isometric tension on guinea pig heart; type: functional
Summary of the method: (§1)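 Left atria from urethane-anaesthetized guinea pigs in Krebs–Henseleit medium at 32 °C, electrically stimulated isometrically at 2.5 s⁻¹ (also 0.25 s⁻¹); compound applied at 1–100 μM after equilibration, exposure up to 60 min; twitch force recorded, EC50 as concentration giving half-maximal effect.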

[4] = organism: Sus scrofa; test: Maximal activation of porcine myocardial skinned fibers at 40 uM free [Ca2+] without compound; type: functional
[5] = organism: Sus scrofa; test: Reduced [Ca2+] activated force development on porcine skinned myocardial fibers at 100 uM; type: functional; set-up: scale not given: the % may be the effect or the level left
[6] = organism: Sus scrofa; test: Increase in [Ca2+] activated force in porcine myocardial skinned fibers; type: functional, Myocardium
[7] = organism: Sus scrofa; test: Maximal activation of porcine myocardial skinned fibers at 40 uM [Ca2+] with 100 uM compound; type: functional
[8] = organism: Sus scrofa; test: Increased [Ca2+] activated force in porcine myocardial skinned fibers; type: functional; conditions: Myocardium
[9] = molecular target: T1, Alpha-2A adrenergic receptor (Homo sapiens) (UniProt P08913); test: Effect against Alpha-2 adrenergic receptor using clonidine as ligand; No effect; conditions: Cavia porcellus
T1 sequence (whole entry): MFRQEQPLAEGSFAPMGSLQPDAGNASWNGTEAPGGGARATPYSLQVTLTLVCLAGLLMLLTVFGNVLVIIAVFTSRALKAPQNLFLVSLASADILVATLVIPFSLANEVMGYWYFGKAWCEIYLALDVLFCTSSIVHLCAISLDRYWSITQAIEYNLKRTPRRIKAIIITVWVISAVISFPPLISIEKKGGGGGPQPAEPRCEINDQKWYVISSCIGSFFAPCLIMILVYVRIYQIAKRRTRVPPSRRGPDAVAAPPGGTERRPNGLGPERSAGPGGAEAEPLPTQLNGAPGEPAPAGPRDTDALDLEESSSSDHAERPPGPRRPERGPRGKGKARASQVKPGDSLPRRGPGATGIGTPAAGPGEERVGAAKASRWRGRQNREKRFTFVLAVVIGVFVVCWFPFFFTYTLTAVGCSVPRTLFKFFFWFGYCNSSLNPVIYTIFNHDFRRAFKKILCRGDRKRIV

[10] = organism: Cavia porcellus; test: Inotropic effect at 100 uM; Loses most of its inotropic activity due to resting tension; type: functional; summary of the method: as §1
[11] = organism: Cavia porcellus; test: Inhibition of desmethoxyverapamil binding to Sarcolemmal Ca+2 channel (No effect)
[12] = molecular target: Histamine H1 receptor (Cavia porcellus) (UniProt P31389); test: Effect against histamine H1 receptor; No effect
[13] = molecular target: T2, Alpha-1A adrenergic receptor (Homo sapiens) (UniProt P35348); test: Effect against Alpha-1 adrenergic receptor using prazosin as ligand; No effect; conditions: Cavia porcellus
T2 sequence (whole entry): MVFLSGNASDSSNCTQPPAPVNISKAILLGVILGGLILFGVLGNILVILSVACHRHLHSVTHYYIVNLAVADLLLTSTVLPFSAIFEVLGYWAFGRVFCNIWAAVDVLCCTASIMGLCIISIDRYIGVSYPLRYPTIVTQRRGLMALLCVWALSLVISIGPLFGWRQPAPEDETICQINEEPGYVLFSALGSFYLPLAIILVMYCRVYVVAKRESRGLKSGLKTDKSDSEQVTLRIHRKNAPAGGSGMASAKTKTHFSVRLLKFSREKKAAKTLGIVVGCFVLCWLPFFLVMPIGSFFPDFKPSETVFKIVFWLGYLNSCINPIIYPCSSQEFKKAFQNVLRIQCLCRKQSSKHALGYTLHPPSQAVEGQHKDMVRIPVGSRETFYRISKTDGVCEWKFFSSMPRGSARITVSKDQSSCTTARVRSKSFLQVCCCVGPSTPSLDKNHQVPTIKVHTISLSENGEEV

[14] = molecular target: Beta-1 adrenergic receptor (Cavia porcellus) (UniProt B0FL73); test: Effect against Beta-1 adrenergic receptor using dehydroalprenolol as ligand; No effect
[15] = organism: Cavia porcellus; test: Activating effect on Sarcolemmal Ca+2 ATPase was determined
[16] = molecular target: GABA-A receptor; anion channel (Homo sapiens) (UniProt P14867+P47870+P18507+P28472+P48169+Q99928+Q9UN88+P34903+O00591+O14764+Q8N1C3+P18505+P78334+P47869+P31644+Q16445); test: Binding affinity against GABA-A benzodiazepine receptor using flunitrazepam; type: protein-complex assay; conditions: Cavia porcellus
[17] = organism: Cavia porcellus; test: Activating effect on Sarcolemmal Ca+2 channel uptake was determined; type: functional
[18] = molecular target: Phosphodiesterase 4 (Homo sapiens) (UniProt P27815+Q08499+Q07343+Q08493); test: Inhibition of Phosphodiesterase 4; type: protein assay; conditions: Cavia porcellus
[19] = organism: Sus scrofa; test: Increased contractile response in skinned myocardial fibers in presence of 0.1-10 uM free [Ca2+]; type: functional; conditions: Myocardium
[20] = organism: Sus scrofa; test: Increased [Ca2+] activated force in porcine myocardial skinned fibers (Not effective); type: functional, Myocardium
[21] = organism: Sus scrofa; test: Increase in [Ca2+] activated force in porcine myocardial skinned fibers (ineffective); type: functional; conditions: Myocardium
[22] = organism: Cavia porcellus; test: Reduced spontaneous beating frequency at 1-100 uM in guinea pig heart; type: functional
Summary of the method: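 Right atria from urethane-anaesthetized guinea pigs, mounted isometrically in Krebs–Henseleit medium at 32 °C; spontaneous sinus-node beating rate recorded over 1–100 μM compound; EC50 taken as concentration giving half-maximal effect.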

[23] = organism: Sus scrofa; test: Increase in isometric force of myocardial skinned fibres at 30 uM with free [Ca2+]; type: functional
[24] = organism: Sus scrofa; test: Increased [Ca2+] activated force in porcine myocardial skinned fibers by racemic mixture; type: functional; conditions: Myocardium
[25] = organism: Sus scrofa; test: Increase in isometric force in myocardial skinned fibres at 100 uM with free [Ca2+]; type: functional, Myocardium

Sequence of Beta-1 adrenergic receptor (Cavia porcellus) (B0FL73 1-467): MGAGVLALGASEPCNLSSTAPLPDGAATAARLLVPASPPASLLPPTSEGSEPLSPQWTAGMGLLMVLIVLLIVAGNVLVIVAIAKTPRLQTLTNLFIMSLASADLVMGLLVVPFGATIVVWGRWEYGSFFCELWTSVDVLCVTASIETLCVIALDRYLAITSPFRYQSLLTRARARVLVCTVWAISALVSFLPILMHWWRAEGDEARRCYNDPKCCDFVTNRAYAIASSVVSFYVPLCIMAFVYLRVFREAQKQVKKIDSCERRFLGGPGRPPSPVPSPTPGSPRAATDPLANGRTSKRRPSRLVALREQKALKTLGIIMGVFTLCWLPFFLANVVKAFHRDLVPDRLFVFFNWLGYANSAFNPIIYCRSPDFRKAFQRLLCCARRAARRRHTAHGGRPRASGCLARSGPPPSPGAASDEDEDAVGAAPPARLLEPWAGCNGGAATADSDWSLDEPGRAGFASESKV
Sequence of Histamine H1 receptor (Cavia porcellus) (P31389 whole entry): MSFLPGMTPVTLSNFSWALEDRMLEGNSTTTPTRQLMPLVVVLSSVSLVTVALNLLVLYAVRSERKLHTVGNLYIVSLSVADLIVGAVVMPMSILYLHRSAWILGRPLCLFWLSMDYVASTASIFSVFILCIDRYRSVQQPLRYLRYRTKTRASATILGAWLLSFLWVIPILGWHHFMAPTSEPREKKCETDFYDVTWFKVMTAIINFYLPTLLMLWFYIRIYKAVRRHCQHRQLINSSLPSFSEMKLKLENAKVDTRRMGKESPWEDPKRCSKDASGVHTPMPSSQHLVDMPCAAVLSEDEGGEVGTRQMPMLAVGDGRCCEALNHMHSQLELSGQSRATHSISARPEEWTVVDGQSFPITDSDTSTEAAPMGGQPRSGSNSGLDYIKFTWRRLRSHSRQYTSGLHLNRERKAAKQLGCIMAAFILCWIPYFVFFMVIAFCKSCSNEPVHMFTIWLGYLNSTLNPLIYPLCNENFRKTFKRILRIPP

Compound: COc1ccc(C(=O)N2CCCc3cc(C4=NNC(=O)SC4C)ccc32)cc1OC (centres undefined)
Effect [1]: 400%

Compound: CN1C(=O)C2(c3ccccc3)CC1C(=O)Nc1ccccc12 (centres undefined)
Effect [2]: inactive

Compound: CN1C(=O)C2(c3ccccc3)CC1NC(=O)c1ccccc12 (centres undefined)
Effect [2]: inactive

Compound: CN1C(=O)C2CC1(c1ccccc1)c1ccccc1C(=O)N2 (centres undefined)
Effect [2]: inactive

EC50 [3]: 8 µM
EC50 [4]: 3 µM
EC50 [7]: 0.3 µM
EC50 [8]: 10 µM
Compound: CN1C(=O)C2CC1(c1ccccc1)c1ccccc1NC2=O (single isomer, unassigned; (+)) [listing 1 of 2 here]
Effect [3]: 40%
Effect [5]: 17%
Effect [6]: 280%

Effect [9]: inactive
Effect [11]: inactive
Effect [12]: inactive
Effect [13]: inactive
Effect [14]: inactive
Effect [15]: inactive
Effect [16]: inactive
Effect [18]: inactive
Compound: CN1C(=O)C2CC1(c1ccccc1)c1ccccc1NC2=O (single isomer, unassigned; (+)) [listing 2 of 2 here]
Activity [10]: inactive
Effect [17]: inactive
Effect [19]: Active

EC50 [20]: Not Active
Compound: CN1C(=O)C2CC1(c1ccccc1)c1ccccc1NC2=O (single isomer, unassigned; (-)) [listing 1 of 2 here]

Compound: CN1C(=O)C2CC1(c1ccccc1)c1ccccc1NC2=O (single isomer, unassigned; (-)) [listing 2 of 2 here]
Effect [21]: inactive

EC50 ([3]; Cavia porcellus, Heart): 15 µM
EC50 [24]: 20 µM
Compound: CN1C(=O)C2CC1(c1ccccc1)c1ccccc1NC2=O (stereo in doubt)
Reduction [22]: 55%
Effect [23]: 60%
Effect [25]: 60%
